# Sampled rows, rich in hits. Any-hit rate of the full collection: about 2.6%.
# MC4R antagonist = MC4R antagonists of cAMP signaling, primary screen, cell-based, TR-FRET, antagonist arm of biased-ligand search | Melanocortin receptor 4 (Homo sapiens), P32245 | MC4R-expressing cells, MTII-stimulated cAMP, LANCE TR-FRET | inhibition, % at 6.5 µM | 0.48% of 360,000 active | AID 540295, 2011;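 active = inhibition above its plate's cutoff, the mean of tested wells on that plate plus 3 SD, cut at about 29% in these data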;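 also: 0% = Melanotan II alone and 100% = Melanotan II plus saturating MCL0020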
#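 Assay system: U2OS cells stably expressing human melanocortin 4 receptor (MC4R) / Dosing: 6.5 µM / Timing: compound 30 min, challenge 1 h, detection 1 h / Measured by: Eu-cAMP/anti-cAMP TR-FRET, emission 671 nm / Replicates: singlicate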
# Exocytosis inh = LAMP-1 surface exposure blockers, TALL-104 cells – cell-based, flow cytometry, MLPCN library, primary screen; 0.66% of 360,000 active; inhibition, % at 10 µM; AID 651702, 2012; TALL-104 LAMP-1 surface exposure; cells stimulated with thapsigargin and PMA;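 active = inhibition above about 55%, limit read from the data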
# Tb MetRS inh = T. brucei MetRS inhibitors, primary screen, biochemical, luminescence; methionyl-tRNA synthetase (Trypanosoma brucei brucei); purified T. brucei MetRS, ATP depletion, Kinase-Glo luminescence; inhibition, % at 11.9 µM; 0.4% of 360,000 active; AID 624268, 2012;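 active = inhibition above a per-plate cutoff of the control wells' mean inhibition plus 3 SD, cut at about 5.5% in these data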;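 also: 0% = DMSO wells median and 100% = median of wells with control inhibitor compound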
#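 System: purified T. brucei MetRS enzyme / Detection: Kinase-Glo luciferase luminescence reporting remaining unconsumed ATP / Medium: HEPES buffer with MgCl2, KCl, DTT, spermine, BSA, pyrophosphatase / Replication: singlicate, one well per compound / Evaluation: percent inhibition relative to median high and low control wells / Schedule: 2 h aminoacylation at 25 °C after 15 min preincubation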
# hiPSC survival = enhancers of single-cell hiPSC survival, primary screen, ATPlite luminescence; 100% = ROCK inhibitor wells, 0% = DMSO; survival enhancement, % at 20 µM; 0.044% of 360,000 active; AID 602274, 2012; in the data active = survival enhancement above about 18%;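 also: cells exposed to compounds for 16 hours before the ATP read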
# ABCB6 inh MLPCN = ABCB6 transporter inhibitors, primary screen, K562-ABCB6 cells, flow cytometry, MLPCN library; ATP-binding cassette sub-family B member 6 (Homo sapiens), Q9NP58; fluorescence ratio to DMSO, % at 10 µM; K562-ABCB6 porphyrin accumulation, 1 h; stronger effect = lower value; 0.19% of 360,000 active; AID 602162, 2011;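 active = fluorescence ratio to DMSO below 75%, the collection mean minus 3 SD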;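 also: signal is porphyrin accumulated inside mitochondria; 100% equals median channel fluorescence of DMSO control wells; lower ratio means ABCB6 inhibition with less porphyrin fluorescence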
# MC4R ag barr = MC4R agonists recruiting beta-arrestin, primary screen, cell-based, luminescence, agonist arm of biased-ligand search | Melanocortin receptor 4 (Homo sapiens), P32245 | U2OS MC4R beta-arrestin complementation; percent of melanotan II response, DMSO zero | activation, % at 8.9 µM | 0.98% of 360,000 active | AID 540308, 2011;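 active = activation above a per-plate cutoff, the mean activation of sample wells on that plate plus 3 SD, cut at about 8% in these data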
# U2OS cAMP counter = nonselective cAMP signaling inhibitors, parental cells, counter-screen for MC4R biased antagonist project, cell-based, TR-FRET, U2OS, forskolin, triplicate | LANCE TR-FRET | shares compounds with MC4R antagonist | 26% of 1,600 active | inhibition, % at 6.5 µM | AID 602193, 2012;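 active = mean inhibition over triplicates above the low-control well mean plus 3 SD, set per campaign, cut at about 13% in these data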;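 also: signal is single emission at 671 nm which falls as cellular cAMP rises; 0% = forskolin-stimulated wells and 100% = buffer without forskolin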
# MC4R cAMP antag = MC4R cAMP antagonists, retest, confirmation, cell-based, TR-FRET; inhibition, % at 6.5 µM; 27% of 1,600 active; AID 602195, 2012; shares compounds with MC4R antagonist; MC4R-expressing cells, MTII-stimulated cAMP; in the data active = inhibition above about 29%;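 also: 0% = agonist stimulated wells alone and 100% = agonist stimulated wells plus saturating reference antagonist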
# Active calls of the source: *; . = not tested or not shown.
SMILES,MC4R antagonist,Exocytosis inh,Tb MetRS inh,hiPSC survival,ABCB6 inh MLPCN,MC4R ag barr,U2OS cAMP counter,MC4R cAMP antag
CCOC(=O)C1=C(C)NC(=S)NC1c1ccc(OCC(=O)N2CCCCCC2)cc1 (stereo unspecified),-3.3,-0.3,-0.1,-0.3,97.0,1.3,.,.
CSc1ccccc1NC(=O)COc1ccccc1Cl,-3.7,-3.0,-1.1,1.9,102.0,2.1,.,.
CS(=O)(=O)c1ccc(C(=O)OCC(=O)NC(=O)C2COc3ccccc3O2)cc1[N+](=O)[O-] (stereo unspecified),30.8*,-5.2,-0.3,0.6,101.0,-1.9,12.7,21.4
O=c1c(Cl)c(N2CCN(c3ccc(F)cc3)CC2)cnn1C12CC3CC(CC(C3)C1)C2,28.5*,-3.8,1.7,1.3,97.0,2.9,-1.1,3.3
CCc1cc2c(=O)n(-c3ccccc3)c(=S)[nH]c2s1,-2.4,-1.4,-1.5,-2.9,99.0,1.1,.,.
COC(=O)c1c(NC(=O)COC(=O)c2ccc(Cl)cc2[N+](=O)[O-])sc2c1CCCCC2,30.9*,3.1,0.5,-2.2,121.0,-1.1,6.5,21.8
COc1ccc(NC(=O)COC(=O)c2ccc(OCc3ccccc3Cl)c(OC)c2)c(OC)c1,2.2,-4.7,-0.5,1.1,95.0,3.0,.,.
COC(=O)COc1ccc(S(=O)(=O)N2CCc3ccccc3C2)cc1,28.7*,-0.1,-0.3,-0.6,97.0,-0.4,14.2*,24.8
NC(=O)c1ccc(SCC(=O)OCC(=O)NCC2CCCCC2)c([N+](=O)[O-])c1,31.3*,-6.3,-0.5,-0.4,93.0,-3.5,10.2,36.1*
O=C(Nc1ccc(Cl)cc1)N[C@H]1CC[C@H](CCn2cc(-c3ccccc3F)nn2)O[C@@H]1CO,.,21.1,1.6,.,.,.,.,.
O=C(N/C(=C/c1ccc(Cl)cc1)C(=O)N1CCCC1)c1ccccc1,5.5,2.1,0.7,-0.2,100.0,-1.2,.,.
Cc1onc(-c2ccccc2)c1C(=O)Nc1nncs1,-0.2,-13.1,-0.9,-0.6,96.0,0.8,.,.
CCN(CC)c1ccc2c(c1)oc(=O)c1c(Cl)cc(=O)oc12,29.9*,41.4,-1.1,-3.9,506.0,-1.6,6.7,18.6
O=C(Oc1cccc(C(=S)N2CCOCC2)c1)c1ccc([N+](=O)[O-])cc1[N+](=O)[O-],36.6*,-8.2,-0.2,-0.6,101.0,-1.2,6.3,29.2*
CCCN(CC(=O)Nc1ccccc1C)CC(=O)Nc1ccc(Br)cc1F,28.7*,30.2,0.0,-0.2,100.0,1.6,0.3,3.0
COc1ccc(Br)c(Cn2c(C)c(C(=O)NCc3ccc4c(c3)OCCO4)sc2=O)c1,1.5,-4.5,-0.8,-3.4,100.0,-0.3,.,.
COC(=O)CC1=NN(c2nc3ccccc3s2)C(=O)/C1=C/N(C)C,2.6,1.3,-0.7,-1.0,98.0,-1.0,.,.
O=S(=O)(c1cccc(F)c1)N1CCc2sccc2C1c1ccc(OC(F)(F)F)cc1 (stereo unspecified),3.8,0.3,-0.4,0.2,94.0,-0.4,.,.
Cc1ccn2cc(CCNC(=O)CC3CCCCC3)nc2c1,5.1,2.0,-0.6,0.4,99.0,-2.5,.,.
S=c1nc[nH]c2c1[nH]c1ccc(Cl)cc12,35.4*,-1.1,2.0,-0.9,98.0,1.6,2.8,-4.0
O=C(COC(=O)[C@@H]1CCCN1S(=O)(=O)c1ccc(Cl)cc1)NC12CC3CC(CC(C3)C1)C2,32.5*,-3.1,0.1,2.7,99.0,2.2,13.7*,34.0*
COc1ccc(-c2cc(CNc3nc4cc(-c5ccccc5C)sc4c(=O)n3C)on2)cc1,9.9,-0.9,-0.1,-1.3,103.0,-1.2,.,.
Cc1c(C(=O)NCc2ccc(S(N)(=O)=O)cc2)oc2ccc(Cl)cc12,-6.3,-1.3,-0.5,-0.6,99.0,8.0,.,.
O=C1c2ccc([N+](=O)[O-])cc2S(=O)(=O)N1Cc1ccccc1,32.7*,8.9,0.0,-0.4,100.0,-2.8,28.3*,50.3*
C=CCOc1c(CCC)cc(CCC)cc1C(N)=O,2.9,0.7,-1.0,0.8,92.0,-0.5,.,.
SMILES,MC4R antagonist,Exocytosis inh,Tb MetRS inh,hiPSC survival,ABCB6 inh MLPCN,MC4R ag barr,U2OS cAMP counter,MC4R cAMP antag
O=C(c1cnc(Cl)c(Cl)c1)N1CCN(S(=O)(=O)c2ccc3ccccc3c2)CC1,35.7*,-3.7,0.2,-0.6,94.0,-4.0,17.0*,54.4*
CCCCNC(=O)[C@H](CSCc1ccccc1)N1Cc2ccccc2C1=O,-0.6,-2.4,-0.5,-0.7,98.0,-0.4,.,.
Cc1ccc(N(CC(=O)NCC2CCCO2)C(=O)CCC(=O)Nc2cc(C)on2)cc1 (stereo unspecified),-1.1,-5.9,-0.9,0.3,100.0,0.3,.,.
COC(=O)c1ccc(N2NC(=O)/C(=C/c3cc(OC)c(OC)c(OC)c3)C2=O)cc1,36.4*,-4.5,-0.3,-0.4,100.0,-1.9,1.0,-2.7
COC(=O)COc1cccc(NC(=O)C(c2ccccc2)c2ccccc2)c1,29.5*,10.0,0.3,0.1,100.0,2.2,7.4,15.0
Cc1cccc2sc(N(CCCN(C)C)C(=O)c3sc4ccccc4c3Cl)nc12,-4.4,2.3,0.2,-0.3,87.0,3.3,.,.
S=C1NC[C@H](Cc2ccccc2)N1CC1CCN(CCCC2CCCC2)CC1,63.0*,3.4,-0.1,-3.6,99.0,3.6,2.2,-0.3
C[C@H](O)C#Cc1ccc2c(c1)O[C@@H](CN(C)Cc1ccc(-c3ccccc3)cc1)[C@H](C)CN([C@@H](C)CO)S2(=O)=O,39.3*,22.3,-1.0,-1.6,101.0,-3.0,4.6,28.6*
COc1ccc2sc(-c3ccc(N(C)C)cc3)c(C#Cc3cncn3C)c2c1,38.2*,6.7,-0.3,-0.9,110.0,4.6,-0.8,36.6*
CN(C/C=C/c1ccccc1[N+](=O)[O-])Cc1ccccc1,6.7,-2.6,-1.4,-0.4,95.0,-1.5,.,.
